Test results reported in ChEMBL document CHEMBL4229498 (Bioorg Med Chem, 2018).

Legend:
Cannabinoid receptor 1 [1] = target: T1, Cannabinoid receptor 1 (Homo sapiens, UniProt P21554); assay: Displacement of [3H]-CP55940 from human CB1 receptor expressed in CHO cell membranes after 1 hr by liquid scintillation spectrometry
Cannabinoid receptor 2 = Cannabinoid receptor 2 (Homo sapiens, UniProt P34972); assay: Displacement of [3H]-CP55940 from human CB2 receptor expressed in CHO cell membranes after 1 hr by liquid scintillation spectrometry
[2] = Drug transport across apical to basolateral side in MDCK cells expressing MDR1 at 10 uM after 1 hr by mass spectrometer; type: ADME, cell-based, Canis lupus familiaris; conditions: dog
Outline: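 MDCK-mdr1 cells (human MDR1-transfected) were grown 4 days to confluence on Transwell-type filters in DMEM/F12 with 10% FBS and antibiotics. Compound was added apically at 10 µM in HBSS with 25 mM D-glucose, HEPES-buffered to pH 7.4, and incubated 1 h at 37 °C. Apical and basal samples were collected, and results are given as % transported apical to basal.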

[3] = Cmax in C57BL6 mouse plasma at […], po administered in cassette format; type: ADME, organism-based; parameters: dose 2.5 mg/kg, route oral
[4] = Ratio of drug level in brain to plasma in C57BL6 mouse at […], po administered in cassette format; type: ADME, organism-based
[5] = Half life in C57BL6 mouse at […], po administered in cassette format; type: ADME, organism-based; conditions: in vivo
[6] = Tmax in C57BL6 mouse plasma at […], po administered in cassette format; type: ADME, organism-based
Cannabinoid receptor 1 [7] = target: T1, Cannabinoid receptor 1; type: functional, cell-based, HEK293
Cannabinoid receptor 1 [8] = target: T1, Cannabinoid receptor 1; conditions: HEK293

Chain of Cannabinoid receptor 2 (P34972 whole entry): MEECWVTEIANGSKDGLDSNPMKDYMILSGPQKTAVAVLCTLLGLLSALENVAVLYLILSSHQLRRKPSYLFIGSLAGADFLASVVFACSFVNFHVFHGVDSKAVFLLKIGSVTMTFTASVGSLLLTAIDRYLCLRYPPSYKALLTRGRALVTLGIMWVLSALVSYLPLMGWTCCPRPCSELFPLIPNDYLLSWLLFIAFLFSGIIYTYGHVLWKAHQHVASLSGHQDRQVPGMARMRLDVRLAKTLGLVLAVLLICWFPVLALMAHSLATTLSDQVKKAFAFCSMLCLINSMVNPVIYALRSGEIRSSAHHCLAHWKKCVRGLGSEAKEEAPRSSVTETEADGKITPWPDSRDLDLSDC
T1 sequence (P21554 whole entry): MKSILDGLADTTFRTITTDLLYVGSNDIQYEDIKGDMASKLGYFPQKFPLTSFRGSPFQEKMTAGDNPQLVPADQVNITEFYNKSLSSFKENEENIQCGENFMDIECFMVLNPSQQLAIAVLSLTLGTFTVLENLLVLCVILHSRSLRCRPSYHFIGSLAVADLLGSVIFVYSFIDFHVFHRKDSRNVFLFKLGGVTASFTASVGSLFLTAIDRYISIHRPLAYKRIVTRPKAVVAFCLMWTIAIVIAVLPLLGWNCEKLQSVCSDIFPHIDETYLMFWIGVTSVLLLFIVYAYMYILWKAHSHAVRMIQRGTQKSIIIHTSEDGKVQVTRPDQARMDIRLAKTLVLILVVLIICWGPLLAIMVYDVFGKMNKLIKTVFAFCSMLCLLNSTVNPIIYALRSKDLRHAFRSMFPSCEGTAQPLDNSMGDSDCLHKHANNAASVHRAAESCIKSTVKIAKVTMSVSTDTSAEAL

| SMILES | Ki (Cannabinoid receptor 1 [1]) | Ki (Cannabinoid receptor 2) | Drug transport [2] | further results |
| --- | --- | --- | --- | --- |
| O=C(CC1CCCC1)N1CCN(c2ncnc3c2nc(-c2ccccc2Cl)n3-c2ccc(Cl)cc2)CC1 | 0.0004 µM | > 10 µM | – | – |
| O=S(=O)(C1CC1)N1CCN(c2ncnc3c2nc(-c2ccccc2Cl)n3-c2ccc(Cl)cc2)CC1 | 0.005 µM | – | 4% | – |
| CCS(=O)(=O)N1CCN(c2ncnc3c2nc(-c2ccccc2Cl)n3-c2ccc(Cl)cc2)CC1 | 0.003 µM | – | 18% | – |
| CC(C)(C)CC(=O)N1CCN(c2ncnc3c2nc(-c2ccccc2Cl)n3-c2ccc(Cl)cc2)CC1 | 0.002 µM | 5 µM | – | – |
| CCCCC(=O)N1CCN(c2ncnc3c2nc(-c2ccccc2Cl)n3-c2ccc(Cl)cc2)CC1 | 0.006 µM | – | 0% | – |
| O=C(Nc1ccc(F)cc1)N1CCN(c2ncnc3c2nc(-c2ccccc2Cl)n3-c2ccc(Cl)cc2)CC1 | – | – | 0% | – |
| CCOCC(=O)N1CCN(c2ncnc3c2nc(-c2ccccc2Cl)n3-c2ccc(Cl)cc2)CC1 | 0.011 µM | > 10 µM | – | – |
| O=C(Nc1ccccc1)N1CCN(c2ncnc3c2nc(-c2ccccc2Cl)n3-c2ccc(Cl)cc2)CC1 | – | – | 1% | – |
| N=C(Nc1ccc(F)cc1)N1CCN(c2ncnc3c2nc(-c2ccccc2Cl)n3-c2ccc(Cl)cc2)CC1 | – | – | 0.4% | – |
| O=C(Nc1ccc(F)cc1F)N1CCN(c2ncnc3c2nc(-c2ccccc2Cl)n3-c2ccc(Cl)cc2)CC1 | 0.005 µM | – | 1.4% | – |
| O=C(Nc1ccc(OC(F)F)nc1)N1CCN(c2ncnc3c2nc(-c2ccccc2Cl)n3-c2ccc(Cl)cc2)CC1 | – | > 10 µM | 1.1% | Cmax [3]: 0.5 µg/mL; BPR [4]: 0.18; half-life [5]: 6.1 h; Tmax [6]: 4 h; EC50 (Cannabinoid receptor 1 [7]): 0.59 µM |
| O=C(OCC1CCC1)N1CCN(c2ncnc3c2nc(-c2ccccc2Cl)n3-c2ccc(Cl)cc2)CC1 | 0.003 µM | 4.6 µM | 0% | Ke (Cannabinoid receptor 1 [8]): 12 nM |
| O=C(Nc1ccccc1F)N1CCN(c2ncnc3c2nc(-c2ccccc2Cl)n3-c2ccc(Cl)cc2)CC1 | – | – | 5% | – |
| O=C(C1CCSCC1)N1CCN(c2ncnc3c2nc(-c2ccccc2Cl)n3-c2ccc(Cl)cc2)CC1 | – | 0.53 µM | – | – |
| O=S(=O)(CC1CCOCC1)N1CCN(c2ncnc3c2nc(-c2ccccc2Cl)n3-c2ccc(Cl)cc2)CC1 | 0.003 µM | 3 µM | 9% | – |
| O=S(=O)(CC1CCCCC1)N1CCN(c2ncnc3c2nc(-c2ccccc2Cl)n3-c2ccc(Cl)cc2)CC1 | 0.0017 µM | 0.091 µM | – | – |
| O=C(NC1CCCC1)N1CCN(c2ncnc3c2nc(-c2ccccc2Cl)n3-c2ccc(Cl)cc2)CC1 | – | – | 3% | – |

| SMILES | Ki (Cannabinoid receptor 1 [1]) | Ki (Cannabinoid receptor 2) | Drug transport [2] | further results |
| --- | --- | --- | --- | --- |
| O=C(Nc1ccc(F)c(F)c1)N1CCN(c2ncnc3c2nc(-c2ccccc2Cl)n3-c2ccc(Cl)cc2)CC1 | – | – | 0% | – |
| CS(=O)(=O)N1CCN(c2ncnc3c2nc(-c2ccccc2Cl)n3-c2ccc(Cl)cc2)CC1 | 0.024 µM | 1.7 µM | 14% | – |
| O=C(CN1CCCCC1)N1CCN(c2ncnc3c2nc(-c2ccccc2Cl)n3-c2ccc(Cl)cc2)CC1 | 0.021 µM | 5 µM | 5% | – |
| O=C(OC1CCC1)N1CCN(c2ncnc3c2nc(-c2ccccc2Cl)n3-c2ccc(Cl)cc2)CC1 | 0.003 µM | 3.4 µM | – | – |
| O=C(CC1CCOC1)N1CCN(c2ncnc3c2nc(-c2ccccc2Cl)n3-c2ccc(Cl)cc2)CC1 (stereo not given) | 0.008 µM | 3 µM | – | – |
| CC(C)(C)OC(=O)N1CCN(c2ncnc3c2nc(-c2ccccc2Cl)n3-c2ccc(Cl)cc2)CC1 | 0.005 µM | 3.4 µM | 3% | – |
| CC(C)CS(=O)(=O)N1CCN(c2ncnc3c2nc(-c2ccccc2Cl)n3-c2ccc(Cl)cc2)CC1 | – | 2.8 µM | 0% | – |
| O=C(N1CCCC1)N1CCN(c2ncnc3c2nc(-c2ccccc2Cl)n3-c2ccc(Cl)cc2)CC1 | 0.013 µM | – | – | – |
| CC(C)S(=O)(=O)N1CCN(c2ncnc3c2nc(-c2ccccc2Cl)n3-c2ccc(Cl)cc2)CC1 | – | – | 11% | – |
| O=S(=O)(CCC(F)(F)F)N1CCN(c2ncnc3c2nc(-c2ccccc2Cl)n3-c2ccc(Cl)cc2)CC1 | 0.0012 µM | 0.5 µM | – | – |
| CC(C(=O)N1CCN(c2ncnc3c2nc(-c2ccccc2Cl)n3-c2ccc(Cl)cc2)CC1)c1ccccc1 (stereo not given) | 0.003 µM | 0.56 µM | – | – |
| O=C(Nc1ccccn1)N1CCN(c2ncnc3c2nc(-c2ccccc2Cl)n3-c2ccc(Cl)cc2)CC1 | – | – | 1.2% | – |
| O=C(NS(=O)(=O)c1ccccc1F)N1CCN(c2ncnc3c2nc(-c2ccccc2Cl)n3-c2ccc(Cl)cc2)CC1 | 0.25 µM | – | – | – |
| CCCS(=O)(=O)N1CCN(c2ncnc3c2nc(-c2ccccc2Cl)n3-c2ccc(Cl)cc2)CC1 | – | – | 6% | – |
| CCCCS(=O)(=O)N1CCN(c2ncnc3c2nc(-c2ccccc2Cl)n3-c2ccc(Cl)cc2)CC1 | – | – | 5% | – |
| O=C(N1CCN(c2ncnc3c2nc(-c2ccccc2Cl)n3-c2ccc(Cl)cc2)CC1)C(F)(F)F | – | 0.13 µM | – | – |
| O=C(C1COc2ccccc2O1)N1CCN(c2ncnc3c2nc(-c2ccccc2Cl)n3-c2ccc(Cl)cc2)CC1 (stereo not given) | 0.005 µM | – | 0% | – |
